Measurements: article PMC6366850 (Chembiochem : a European journal of chemical biology, 2018)
Where two headings read alike, the source gives them in different places.

What was measured:
[1] = molecular target: T1, Human Neutrophil Elastase (Homo sapiens, UniProt P08246); test: Human neutrophil elastase inhibition assay; assay type: biochemical; details: for fold less potent than 1, HNE: ratio of IC50 values
T1 sequence (P08246 30-267): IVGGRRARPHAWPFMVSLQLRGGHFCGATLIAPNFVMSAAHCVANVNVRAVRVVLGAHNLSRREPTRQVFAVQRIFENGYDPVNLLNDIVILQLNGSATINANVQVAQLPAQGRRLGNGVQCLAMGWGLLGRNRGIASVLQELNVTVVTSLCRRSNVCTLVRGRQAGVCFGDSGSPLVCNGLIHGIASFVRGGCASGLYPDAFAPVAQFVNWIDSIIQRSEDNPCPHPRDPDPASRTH

[2] = molecular target: Porcine Pancreatic Elastase (Sus scrofa, UniProt P00772); test: Porcine pancreatic elastase inhibition assay; assay type: biochemical
Chain of Porcine Pancreatic Elastase (P00772 27-266): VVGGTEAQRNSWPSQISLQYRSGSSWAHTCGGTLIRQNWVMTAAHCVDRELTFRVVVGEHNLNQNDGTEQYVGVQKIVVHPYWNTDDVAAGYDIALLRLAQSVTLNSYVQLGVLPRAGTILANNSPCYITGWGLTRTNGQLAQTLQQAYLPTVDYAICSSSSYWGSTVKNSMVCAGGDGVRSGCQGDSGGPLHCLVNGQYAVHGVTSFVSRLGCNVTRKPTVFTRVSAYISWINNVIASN

[3] = molecular target: T2, Human neutrophil elastase (HNE) (Homo sapiens, UniProt P08246); test: In vitro cleavage of CD40-IgG chimera; assay type: biochemical; details: qualitative gel assessment; for complete inhibition of CD40ch cleavage up to (concentration): tested 0.001–100 μM, 2 h pre-incubation with HNE
T2 sequence (P08246 30-267): T1 sequence (P08246 30-267)
How it was run: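 Human neutrophil elastase (100 μg/mL stock in 0.1 M Tris-NaCl, pH 7.5) was pre-incubated 2 h at 4 °C with test compound (0.001–100 μM) or DMSO. CD40-IgG chimera (human CD40 residues 21–193 fused to human IgG1 fragment) was then added at an elastase:CD40 molar ratio of 1:10 and incubated 1.5 h at 37 °C. Reactions were stopped by freezing and fragments run on reducing SDS-PAGE (2% mercaptoethanol). Gels were silver-stained and bands judged qualitatively; controls were elastase only and CD40 only.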

[4] = tested on: CD40 cleavage by HNE in MDA-MB-231 cells; test: Cleavage of CD40 by HNE in MDA-MB-231 cells, Western blot; assay type: cell-based, human; details: 100 nM HNE, 24 h
How it was run: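 MDA-MB-231 cells seeded at 150,000/well; after 24 h, medium was replaced with medium containing 100 nM recombinant human neutrophil elastase plus test compound in DMSO or solvent. Lysates were taken after 24 h incubation and protein measured by BCA. 17 μg protein was run on SDS-PAGE, blotted to PVDF and probed with anti-CD40 antibody detecting the N-terminal fragment, with chemiluminescent detection.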

MDA-MB-231 cells [5] = test: Transwell migration assay; assay type: cell-based, human; details: 48 h; for effect on migration of MDA-MB-231 cells: 100 nM HNE
How it was run: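 Transwell inserts with 8 μm pore PET membranes. 5000 MDA-MB-231 cells in DMEM/10% FBS were seeded in the insert with test compound in DMSO or solvent, with or without 100 nM recombinant HNE; the lower chamber held complete medium with the same additions. Plates were incubated 48 h at 37 °C, 5% CO₂, and non-migrated cells were swabbed off. Migrated cells were crystal violet-stained and counted microscopically, in triplicate. Comparisons to solvent control used a two-tailed unpaired t test.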

[6] = molecular target: T3, Bovine Pancreatic Chymotrypsin (Bos taurus, UniProt P00766); test: Chymotrypsin inhibition assay; assay type: biochemical
How it was run: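 Bovine pancreatic α-chymotrypsin in 50 mM Tris-HCl, 100 mM NaCl, 1 mM CaCl₂, pH 7.8. Test compound in DMSO (top 100 μM final, half-log dilutions) was pre-incubated with enzyme for 30 min at room temperature. Substrate was N-succinyl-Gly-Gly-Phe-p-nitroanilide (1.5 mM solution). A405 was read every 30 s for 30 min, with a PMSF positive control. Percent activity came from initial slopes relative to solvent control.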

MDA-MB-231 cells [7] = test: Cell viability assay; assay type: cell-based, human; details: 48 h, MTT
How it was run: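 MDA-MB-231 cells seeded at 12,000 cells/well and grown 24 h, then exposed to test compound, HNE or DMSO solvent control. After 48 h, viability was read by MTT per the kit instructions.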

[8] = tested on: ICAM-1 gene expression in MDA-MB-231 cells; test: ICAM-1 gene expression by RT-qPCR; assay type: cell-based, human; details: 12 h
How it was run: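 MDA-MB-231 cells seeded at 500,000/well, grown 24 h, then serum-starved 24 h in DMEM. Medium was replaced with serum-free DMEM containing test compound or solvent, with 100 nM HNE where applied, for 12 h. RNA was isolated, reverse-transcribed with oligo(dT), and ICAM-1 transcripts were quantified by TaqMan qPCR.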

[9] = tested on: sICAM-1 (ICAM-1 shedding) in MDA-MB-231 cells; test: sICAM-1 levels by ICAM-1 AlphaLisa; assay type: cell-based, human; details: 12 h; for reduction in the levels of sICAM-1: co-treatment with 100 nM HNE
How it was run: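 MDA-MB-231 cells were grown overnight, starved 24 h, then placed in serum-free DMEM containing test compound or solvent, with 100 nM HNE where applied. After 12 h, culture medium was collected and soluble ICAM-1 quantified by AlphaLisa.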

MDA-MB-231 cells [10] = test: HNE-induced morphological changes; assay type: cell-based, human
[11] = molecular target: purified 20S human proteasome (Homo sapiens, UniProt P28074); test: Proteasome activity assay; assay type: biochemical; details: 50 μM, compared to positive control epoxomicin
How it was run: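 Purified human 20S proteasome (0.1 μg/well final) was pre-incubated 10 min at room temperature with test compound (50 μM final). Suc-LLVY-AMC substrate (75 μM final) was then added to measure chymotrypsin-like activity, using a commercial kit per the manufacturer's protocol.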

[12] = molecular target: T3, Bovine Pancreatic Chymotrypsin; details: read-out: reported IC50 against bovine chymotrypsin; cited from earlier work
[13] = read-out: IC50 Human Neutrophil Elastase, mean ± SD, n=3, 15 min pre-incubation

CCCC(=O)N[C@@H](C)C(=O)N[C@H](C(=O)N[C@@H]1C(=O)N[C@@H](CC(C)C)C(=O)N[C@H]2CC[C@@H](O)N(C2=O)[C@@H](Cc2ccccc2)C(=O)N(C)[C@@H](Cc2ccc(O)cc2)C(=O)N[C@@H](C(C)C)C(=O)O[C@@H]1C)[C@H](C)O [Loggerpeptin A (1), loggerpeptin A]
IC50 [1, 13]: 290 ± 40 nM

CCCC(=O)N[C@@H](C)C(=O)N[C@@H](C(=O)N[C@@H]1C(=O)N[C@@H](CC(C)C)C(=O)N[C@H]2CC[C@@H](O)N(C2=O)[C@@H](Cc2ccccc2)C(=O)N(C)[C@@H](Cc2ccc(O)cc2)C(=O)N[C@@H](C(C)C)C(=O)O[C@H]1C)[C@@H](C)OC(=O)[C@H](C)NC(=O)CCC [Loggerpeptin B (2), loggerpeptin B]
fold less potent than 1, HNE [1]: 3 fold | IC50 [1, 13]: 890 ± 90 nM

C/C=C(\NC(=O)[C@H](C)NC(=O)CCC)C(=O)N[C@@H]1C(=O)N[C@@H](CC(C)C)C(=O)N[C@H]2CC[C@@H](O)N(C2=O)[C@@H](Cc2ccccc2)C(=O)N(C)[C@@H](Cc2ccc(O)cc2)C(=O)N[C@@H](C(C)C)C(=O)O[C@@H]1C [Loggerpeptin C (3), loggerpeptin C]
fold less potent than 1 and 2, porcine pancreatic elastase ([2]; ratio of IC50 values): 2 fold | fold less potent than 1, HNE [1]: 2 fold | IC50 [1, 13]: 620 ± 380 nM | complete inhibition of CD40ch cleavage up to (concentration) [3]: 10 µM | inhibition of HNE processing of CD40 in cells ([4]; 10 μM): lacked significant activity | inhibition of HNE processing of CD40 in cells ([4]; 50 μM): marginal activity | effect on migration of MDA-MB-231 cells (MDA-MB-231 cells [5]; different concentrations): no effect on migration

C/C=C1\NC(=O)[C@@H](NC(=O)[C@@H](NC(=O)[C@H](C)NC(=O)CCC)[C@@H](C)O)[C@@H](C)OC(=O)[C@H](C(C)C)NC(=O)[C@H](Cc2ccc(O)cc2)N(C)C(=O)[C@H](Cc2ccccc2)N2C(=O)[C@H](CC[C@H]2O)NC1=O [Molassamide (4), molassamide]
IC50 [6]: 240 ± 10 nM | IC50 [2]: 50 ± 10 nM | IC50 [1]: 110 ± 10 nM | fold more potent than 3 in inhibiting CD40ch cleavage [3]: 10 fold | complete inhibition of CD40ch cleavage up to (concentration) [3]: 1 µM | inhibition of HNE processing of CD40 in cells ([4]; 50 μM): virtually complete inhibition | effect on viability of MDA-MB-231 cells (MDA-MB-231 cells [7]): no reduction in cell viability | elastase-induced ICAM-1 expression levels ([8]; 100 nM HNE): dose-dependent decrease | ICAM-1 expression levels in the absence of HNE ([8]; without HNE): no significant change | reduction in the levels of sICAM-1 ([9]; 10 μM): 35% | reduction in the levels of sICAM-1 ([9]; 50 μM): 65% | effect on the levels of sICAM-1 in the absence of HNE ([9]; without HNE): no effects | HNE-induced cell rounding prevented up to (concentration) (MDA-MB-231 cells [10]; co-treatment with 100 nM HNE, 3 h): 10 µM | morphological changes upon treatment with compound only (MDA-MB-231 cells [10]; without HNE, up to 50 μM): no morphological changes | effect on migration of MDA-MB-231 cells (MDA-MB-231 cells [5]; 10 μM): inhibited the migration | effect on migration of MDA-MB-231 cells in the absence of HNE (MDA-MB-231 cells [5]; without HNE): did not exhibit any migration inhibitory activity | inhibition of chymotrypsin-like activity of proteasomes [11]: did not inhibit

CC(C)(C)C(=O)Oc1ccc(S(=O)(=O)Nc2ccccc2C(=O)NCC(=O)O)cc1 [Sivelestat, reference compound]
IC50 [2]: 3550 ± 140 nM

CC(=O)N1CCC[C@H]1C(=O)N[C@H](C(=O)N[C@@H]1C(=O)N[C@@H](CC(C)C)C(=O)N[C@H]2CC[C@@H](O)N(C2=O)[C@@H](Cc2ccccc2)C(=O)N(C)[C@@H](Cc2ccc(O)cc2)C(=O)N[C@@H](C(C)C)C(=O)O[C@@H]1C)[C@@H](C)O [kempopeptin A]
IC50 [12]: 300 nM
